Measurements taken from ChEMBL document CHEMBL1134458, “Synthesis and structure-activity relationships of cetiedil analogues as blockers of the Ca(2+)-activated K+ permeability of erythrocytes” (J Med Chem, 2001).

Assays:
[1] = (§1) Partition coefficient (logP); format: physicochemical; details: octanol/water
Method in brief: (§2)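 Calculated, not measured, for the free base by summing Mannhold/Rekker revised hydrophobic fragmental constants.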

Oryctolagus cuniculus [2] = species: Oryctolagus cuniculus; test: Inhibition of K+ loss from rabbit blood cells treated with [Ca2+] ionophore A-23187.; format: functional
Method in brief: (§3)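 Rabbit red cells were stored at 4 °C for up to 4 days, then suspended at ~1% hematocrit in low-K⁺ saline (0.1 mM KCl, 1 mM CaCl₂, inosine, Tris, pH 7.4) at 37 °C. They were preincubated 40–60 min with compound from DMSO stock (120 min for one; 3 min for highly lipophilic ones). A23187 2 μM was added, and K⁺ loss was read by K⁺ electrode over 3 min. Total K⁺ came from digitonin lysis, and loss was expressed as % of control.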

[3] = as §1; format: physicochemical; details: octanol/water; method in brief: as §2; remark: listed apart in the source
Oryctolagus cuniculus [4] = species: Oryctolagus cuniculus; test: Concentration required to cause 50% inhibition of K+ loss from rabbit blood cells treated with [Ca2+] ionophore A-23187; format: functional
Method in brief: as §3, with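 “control. Assays were run ≥3 times, and IC50 was fitted by Hill equation (common nH, 100% maximum).” for “control.”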

SMILES: O=C(OCCN1CCCCCC1)C1(Cc2ccc([N+](=O)[O-])cc2)c2ccccc2-c2ccccc21
- logP [1]: 6.92
- logP ([1]; read-out: logP): 7.44
- IC50 (Oryctolagus cuniculus [2]): 4.6 µM

SMILES: O=C(OCCN1CCCCCC1)C1(Cc2ccccc2)c2ccccc2-c2ccccc21
- logP [1]: 7.18
- logP ([1]; read-out: logP): 7.68
- IC50 (Oryctolagus cuniculus [2]): 4 µM

SMILES: O=C(OCCN1CCCCCC1)C1(Cc2ccc(Cl)cc2)c2ccccc2-c2ccccc21
- logP [1]: 7.89
- logP ([1]; read-out: logP): 8.41
- IC50 (Oryctolagus cuniculus [2]): 2.9 µM

SMILES: O=C(OCCN1CCCCCC1)C1(Cc2ccc(F)cc2)c2ccccc2-c2ccccc21
- logP [1]: 7.32
- logP ([1]; read-out: logP): 7.92

SMILES: O=C(Cc1ccsc1)OCCN1CCCCCC1
- logP [1]: 3.55
- logP ([1]; read-out: logP): 3.45
- IC50 (Oryctolagus cuniculus [2]): 142 µM

SMILES: O=C(OCCN1CCCCCC1)C(C1CCCCC1)C1CCCCC1
- logP [1]: 6.86
- logP ([1]; read-out: logP): 8.33
- IC50 (Oryctolagus cuniculus [2]): 14 µM

SMILES: O=C(OCCCN1CCCCCC1)C(c1ccccc1)(c1ccccc1)c1ccccc1
- logP ([1]; read-out: logP): 7.65
- logP [3]: 6.4
- IC50 (Oryctolagus cuniculus [4]): 9.2 µM

SMILES: O=C(OCCN1CCCCCC1)C(c1ccccc1)(c1ccccc1)c1ccccc1
- logP ([1]; read-out: logP): 7.14
- logP [3]: 6.69
- IC50 (Oryctolagus cuniculus [4]): 8.2 µM

SMILES: O=C(OCCN1CCCCCC1)c1c2ccccc2cc2ccccc12
- logP ([1]; read-out: logP): 6.45
- logP [3]: 6.36
- IC50 (Oryctolagus cuniculus [4]): 28 µM

SMILES: O=C(OCCN1CCCCCC1)c1cccc2ccccc12
- logP [1]: 5.18
- logP ([1]; read-out: logP): 5.16
- IC50 (Oryctolagus cuniculus [2]): 222 µM

SMILES: O=C(OCCN1CCCCCC1)C12C[C@H]3C[C@@H](C1)C[C@@H](C2)C3
- logP [1]: 4.38
- logP ([1]; read-out: logP): 5.6
- IC50 (Oryctolagus cuniculus [2]): 178 µM

SMILES: O=C(OCCN1CCCCCC1)c1ccc2ccccc2c1
- logP [1]: 5.18
- logP ([1]; read-out: logP): 5.16
- IC50 (Oryctolagus cuniculus [2]): 285 µM

SMILES: O=C(OCCN1CCCCCC1)C(c1ccccc1)C1CCCCC1 (stereo unspecified)
- logP [1]: 5.93
- logP ([1]; read-out: logP): 6.88
- IC50 (Oryctolagus cuniculus [2]): 18 µM

SMILES: O=C(CC1CCCCC1)OCCN1CCCCCC1
- logP [1]: 4.93
- logP ([1]; read-out: logP): 5.18
- IC50 (Oryctolagus cuniculus [2]): 290 µM

SMILES: O=C(OCCN1CCCCCC1)C(c1ccccc1)c1ccccc1
- logP [1]: 5.25
- logP ([1]; read-out: logP): 5.44
- IC50 (Oryctolagus cuniculus [2]): 164 µM

SMILES: c1ccc(C(CCOCCN2CCCCCC2)(c2ccccc2)c2ccccc2)cc1
- logP ([1]; read-out: logP): 7.83
- logP [3]: 7.35
- IC50 (Oryctolagus cuniculus [4]): 5.5 µM

SMILES: O=C(CC(c1ccccc1)(c1ccccc1)c1ccccc1)OCCN1CCCCCC1
- logP ([1]; read-out: logP): 7.65
- logP [3]: 7.11
- IC50 (Oryctolagus cuniculus [4]): 9.3 µM

SMILES: O=C(CC(c1ccccc1)c1ccccc1)OCCN1CCCCCC1
- logP [1]: 5.67
- logP ([1]; read-out: logP): 5.96
- IC50 (Oryctolagus cuniculus [2]): 43 µM

SMILES: O=C(OCCN1CCCCCC1)C(c1ccccc1)c1ccsc1 (stereo unspecified)
- logP [1]: 4.9
- logP ([1]; read-out: logP): 5.15
- IC50 (Oryctolagus cuniculus [2]): 47 µM

SMILES: O=C(OCCN1CCCCCC1)C(c1ccsc1)C1CCCCC1 (stereo unspecified)
- logP [1]: 5.98
- logP ([1]; read-out: logP): 6.59
- IC50 (Oryctolagus cuniculus [2]): 25 µM

SMILES: COc1ccc(CC2(C(=O)OCCN3CCCCCC3)c3ccccc3-c3ccccc32)cc1
- logP [1]: 7.09
- logP ([1]; read-out: logP): 7.75
- IC50 (Oryctolagus cuniculus [2]): 2.8 µM

SMILES: C(#CCC1(Cc2ccccc2)c2ccccc2-c2ccccc21)CN1CCCCCC1
- logP [1]: 9.1
- logP [3]: 7.9
- IC50 (Oryctolagus cuniculus [4]): 1.5 µM

SMILES: O=C(NCCN1CCCCCC1)C(c1ccsc1)C1CCCCC1 (stereo unspecified)
- logP [1]: 5.11
- logP ([1]; read-out: logP): 5.15
- IC50 (Oryctolagus cuniculus [2]): 75 µM

SMILES: O=C(OCCN1CCCCCC1)C1c2ccccc2-c2ccccc21
- logP [1]: 5.24
- logP ([1]; read-out: logP): 5.47
- IC50 (Oryctolagus cuniculus [2]): 42 µM
